PHOSPHO1 inh – inhibitors of human PHOSPHO1 phosphatase; hit rate 1.1% among 290,000; inhibition, % at 13.3 µM; AID 1565; Q8TCT1; recombinant PHOSPHO1, absorbance phosphatase assay; in the data active means inhibition above about 60%
Target sequence (Q8TCT1 whole entry, looked up): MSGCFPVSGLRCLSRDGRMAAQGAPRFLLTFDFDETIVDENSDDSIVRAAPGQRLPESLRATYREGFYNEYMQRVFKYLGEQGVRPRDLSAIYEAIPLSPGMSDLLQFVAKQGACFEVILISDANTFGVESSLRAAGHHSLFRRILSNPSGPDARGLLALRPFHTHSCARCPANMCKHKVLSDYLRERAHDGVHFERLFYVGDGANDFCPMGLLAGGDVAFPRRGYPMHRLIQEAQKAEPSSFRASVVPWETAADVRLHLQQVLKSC
IMP-1 inhibitor – blocks Pseudomonas aeruginosa IMP-1 metallo-beta-lactamase; purified IMP-1, nitrocefin hydrolysis, epi-absorbance fluorescence; inhibition, % at 5.6 µM; hit rate 0.45% among 290,000; AID 1556;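 active means inhibition above the mean plus 3 SD of all compounds in the same screening run, cut at about 4.5% in these data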;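 further: 0% = IMP-1 with DMSO and 100% = DMSO wells lacking enzyme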
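assay system = purified recombinant IMP-1 metallo-beta-lactamase enzyme | schedule = 15 min preincubation plus 25 min reaction at 25 °C | signal = Epi-absorbance fluorescence, 480 nm excitation, 530 nm emission | read-out basis = percent inhibition from optical density relative to buffer-blank wells | controls = IMP-1 with DMSO as 0%, enzyme-free DMSO as 100%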
UBC9 SUMO inh – inhibitors of human SUMOylation (UBC9); hit rate 0.36% among 290,000; HTRF SUMOylation assay, SAE1/SAE2 + UBC9, in vitro; inhibition, % at 35 µM; AID 2006; in the data active means inhibition above about 50%, passing the limit was not always enough
Target sequence (P63279 whole entry, looked up): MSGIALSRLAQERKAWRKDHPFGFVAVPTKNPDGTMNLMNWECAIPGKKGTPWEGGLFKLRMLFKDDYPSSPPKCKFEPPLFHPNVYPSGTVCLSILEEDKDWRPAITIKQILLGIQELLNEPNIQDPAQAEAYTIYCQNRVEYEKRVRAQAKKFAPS
core dimer inh – HCV core protein dimerization inhibition | TR-FRET GST/Flag-core106 dimerization, 1536-well | inhibition, % at 5 µM | hit rate 0.33% among 300,000;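 active means inhibition above the mean of all tested compounds plus 3 SD, set per screening campaign, cut at about 45% in these data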
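Material: GST/Flag-tagged HCV core106 proteins. Incubation: 4 h, 22.5 °C incubation. Read-out basis: inhibition (%) from 671 over 617 nm ratio. Measured by: TR-FRET, excitation 340 nm, emission 617 and 671 nm.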
NS3 helicase inh – HCV NS3 helicase inhibition; NS3 helicase DNA unwinding, Cy5 molecular beacon fluorescence; inhibition, % at 10.9 µM; hit rate 0.56% among 290,000; AID 1800;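 active means inhibition above the mean of all tested compounds plus 3 SD, set per campaign, cut at about 35% in these data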;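 further: 0% = DMSO wells and 100% = thioflavine S control wells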
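Assay system: hepatitis C virus NS3 helicase domain fragment enzyme. Also added: annealed dual-labelled DNA beacon duplex, ATP-started. Timing: 1 h reaction at 25 °C, ATP-initiated. Technique: Cy5 fluorescence at 0 and 60 min, beacon hairpin quenching. Evaluation: % inhibition of unwinding. Replication: one well per compound.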
VIM-2 inh – blocks Pseudomonas aeruginosa VIM-2 metallo-beta-lactamase. hit rate 0.89% among 290,000. purified VIM-2, nitrocefin hydrolysis, epi-absorbance fluorescence. inhibition, % at 5.6 µM;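 active means inhibition above the mean of all tested compounds plus 3 SD, cutoff set per screening run, cut at about 7.5% in these data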;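 further: red hydrolysis product quenches plate fluorescence so inhibitors raise well fluorescence; 0% = enzyme with DMSO and 100% = DMSO without enzyme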
Active calls of the source: *; / = no result given. Compounds with a hit are over-represented: about 3.1% of the library has one in this group of screens.

SMILES | PHOSPHO1 inh | IMP-1 inhibitor | UBC9 SUMO inh | core dimer inh | NS3 helicase inh | VIM-2 inh
O=C(Cn1cc2c(n1)CCCCC2)Nc1ccccc1Br | 56 | -2 | 7 | 4 | 11 | -2
CC(C)NC(=O)C(c1ccc(F)cc1)N(C(=O)CCC(=O)Nc1ccccn1)c1cccc(F)c1 (stereo unspecified) | 18 | -2 | 10 | 8 | 5 | -2
CC1CCCN(c2nc3ccccc3nc2C(C#N)S(=O)(=O)c2ccccc2)C1 (stereo unspecified) | 30 | -3 | 50* | 24 | 15 | -3
CCN(CC)CCNc1nc(-c2ccco2)c2c(c1C#N)CC(C)(C)OC2 | -2 | -6 | 15 | 3 | -4 | -3
O=C(CN1CCCc2ccccc21)NC(=O)NCc1ccco1 | -38 | -3 | 16 | 1 | -1 | -3
COc1cc(NC(=O)COc2cc3oc(=O)cc(C)c3cc2Cl)cc(OC)c1OC | 38 | -1 | -8 | 6 | 4 | 1
O=C1N[C@@H](Cc2ccccc2)C(=O)N2[C@@H]3N(S(=O)(=O)c4ccccc4)c4ccccc4[C@]3(Br)C[C@@H]12 | / | / | / | 23 | / | /
COc1ccc(CNC(=O)c2cc3c(=O)n4ccccc4nc3n(Cc3ccco3)c2=N)cc1 | / | -7 | / | / | 2 | 1
COc1ccc2nc3cccc(OC)c3nc2c1 | 34 | 0 | 61 | -27 | 2 | 7.7*
COCc1n[nH]c(=S)n1-c1ccccc1 | 64* | -5 | 7 | 0 | 4 | 5
CCC(O)CNC(=O)CCc1nnc(C2(c3ccc(Cl)cc3)CCC2)o1 (stereo unspecified) | 60* | -3 | 8 | 0 | -3 | -6
NC(=O)c1sc2nc(N3CCCCC3)c3c(c2c1N)CCCC3 | 67* | -3 | -4 | 2 | 19 | -1
Cn1ccnc1SCC(=O)c1cc2ccccc2o1 | 91* | 4.6* | 13 | 38 | 12 | 0
CCCN(CC(=O)Nc1ccccc1OC)C(=O)c1ccc(=O)[nH]c1 | 36 | -5 | 8 | -2 | 1 | -5
COc1ccc(-c2nc3ncccc3o2)cc1NC(=O)c1ccco1 | 55 | 0 | 5 | -7 | 2 | 0
CC1CCN(CCCNC(=O)c2ccc3c(Cl)c4c(nc3c2)CCCC4)CC1 | 14 | -1 | 21 | -1 | -37 | 11*
Cc1c(C)c2c(c(C)c1O)CCC(C)(C(=O)O)O2 (stereo unspecified) | / | / | / | -8 | / | /
O=C(CC1CS(=O)(=O)CC1CC(=O)Nc1ccc2c(c1)OCCO2)Nc1ccc2c(c1)OCCO2 (stereo unspecified) | 29 | -3 | 11 | 6 | 3 | 0
CCn1ccc2cc(OC)ccc2c1=S | 87* | -1 | -12 | 7 | 2 | -3
Cc1cc(C)nc(-n2nc(C)cc2NC(=O)CN2CCC(C)CC2)n1 | -4 | -1 | 6 | 2 | 8 | 9.0*
C=CCOC(=O)C1=C(C)NC(SCC(=O)Nc2nccs2)=C(C#N)C1c1cccs1 (stereo unspecified) | 62* | -2 | 9 | 49* | -3 | -3
CN(/N=C/c1cccnc1)C1=NS(=O)(=O)c2ccccc21 | -46 | -3 | 13 | 2 | 1 | 5
CCN1C(=O)c2ccc(C(=O)Nc3c(C)cc(C)cc3C)cc2C1=O | -1 | -1 | 0 | -2 | -4 | -1
CC(=O)c1ccc(NC(=S)Nc2cccc3cnccc23)cc1 | 30 | -3 | 98* | 4 | 2 | 6
COc1cccc2c1C(=O)CC1C2CCC2CC(=O)CCC21C (stereo unspecified) | / | / | / | -6 | / | /
SMILES | PHOSPHO1 inh | IMP-1 inhibitor | UBC9 SUMO inh | core dimer inh | NS3 helicase inh | VIM-2 inh
Nc1nc(NCCCN2CCOCC2)nc(Nc2cccc(F)c2)c1[N+](=O)[O-] | 3 | -4 | -14 | -2 | -40 | 9.7*
CC1=NN(CCc2ccccn2)C(=O)CC1 | / | / | / | 0 | / | /
CCOc1cccc(C(=O)Nc2ccc(N(CC)CC)cc2)c1 | 70* | -2 | -24 | -22 | -1 | 1
S=C(Nc1cccc(Cl)c1)Nc1cccc2cnccc12 | -16 | -4 | 98* | 2 | -7 | 4
O=C(c1cnc2n(c1=O)CCS2)N1CCN(c2ccccc2Cl)CC1 | -20 | -2 | 7 | / | -12 | -2
COc1ccccc1Oc1c(C)oc2c(CN3CCN(C)CC3)c(O)ccc2c1=O | 16 | -4 | 52* | -4 | 2 | -3
Cc1cccc(CN2CCC(C(=O)Nc3ccc(-n4nc(C)cc4C)cc3)CC2)n1 | 16 | -5 | 6 | -5 | 0 | -6
Cc1c(Cl)c([N+](=O)[O-])nn1CCCC(=O)NC1CCCCC1 | -26 | -4 | 10 | -3 | -3 | -4
O=Cc1coc2ccc3ccccc3c2c1=O | 8 | 36* | 29 | 5 | 34 | 3
Oc1ccc(/C=N/n2c(-c3ccccc3)n[nH]c2=S)cc1Br | -42 | -4 | 6 | / | -1 | 8
COC(=O)c1ccc(NC(=O)CNc2ccccc2)cc1 | 10 | 0 | 14 | 4 | -10 | 0
Cc1ccc(-n2c(N)c(C(N)=O)sc2=S)c(C)c1 | 88* | 0 | 7 | -3 | -4 | -1
Cc1cc(C)n(CCN(C)C(=O)C2CCC(=O)N(CCc3cccc(F)c3)C2)n1 (stereo unspecified) | 64* | -1 | / | -7 | -8 | -2
O=C(CN(Cc1ccco1)C(=O)CCC(=O)Nc1ccccn1)NCc1ccccc1 | 19 | 0 | 4 | -3 | -6 | -2
C#CC[N+](C)(C)CCN1C(=O)C2C(c3ccccc3)C=CC(c3ccccc3)C2C1=O (stereo unspecified) | -29 | -1 | 2 | -2 | -33 | -2
COc1ccccc1-n1c(-c2ccc(NS(C)(=O)=O)cc2)n[nH]c1=S | 88* | -4 | 11 | 3 | -3 | 5
Nc1c(C(=O)Nc2ccccc2)sc2nc(-c3cccnc3)ccc12 | 5 | -4 | 30 | -4 | 14 | -1
CC(C)C1Oc2cc3oc(=O)ccc3cc2C1=O (stereo unspecified) | 39 | 1 | 15 | 3 | 23 | 2
CCOc1ccc(C2C(C(=O)c3ccc(C)o3)=C(O)C(=O)N2c2cc(C)on2)cc1OC (stereo unspecified) | 8 | 0 | 5 | -5 | 18 | -4
Cc1cccc(C(c2c(C)nn(-c3ccccc3)c2N)c2c(C)nn(-c3ccccc3)c2N)c1 | 97* | -1 | -18 | 6 | -10 | -1
O=C(COC(=O)CC1CC2CCC1C2)Nc1cccc(S(=O)(=O)NC2=NCCCCC2)c1 (stereo unspecified) | 42 | -1 | -10 | -2 | -9 | 0

High-throughput results (PubChem)
